Tests used:
Assay type in all cases: functional
SF-295 = test: Growth inhibition of human SF295 cells
IGROV-1 [1] = test: Growth inhibition of human IGROV1 cells
How it was run: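 Follow-up panel testing at five concentrations (10^-4, 10^-5, 10^-6, 10^-7 and 10^-8 M) across the 60 human tumor cell lines. GI50 was obtained for each line from the concentration-response data, with the panel average GI50 also reported.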

SK-MEL-5 [2] = test: Growth inhibition of human SK-MEL-5 cells
CAKI-1 = test: Growth inhibition of human Caki1 cells
UACC-257 = test: Growth inhibition of human UACC257 cells
ACHN [3] = test: Growth inhibition of human ACHN cells
KM12 = test: Growth inhibition of human KM12 cells
SNB-19 = test: Growth inhibition of human SNB19 cells assessed tumor cell growth at 10^-5 M; parameters: scale not given: the % may be the effect or the level left
How it was run: (§1)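 Single-dose screen at 10^-5 M across the 60 human tumor cell line panel, run to NCI standards. The value is the percent growth of each cell line in the presence of compound. Compounds active at this dose moved on to five-concentration testing (10^-4 to 10^-8 M).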

M14 [4] = test: Growth inhibition of human M14 cells
LOX IMVI [5] = test: Growth inhibition of human LOXIMVI cells
SK-MEL-5 [6] = test: Growth inhibition of human SK-MEL-5 cells assessed tumor cell growth at 10^-5 M; parameters: scale not given: the % may be the effect or the level left
How it was run: (§2)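 NCI 60-human-tumor-cell-line panel screen. Each compound was tested at a single concentration of 10^-5 M, and percent growth of tumor cells was recorded for each cell line. Growth inhibition was expressed from these percent-growth values.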

SK-OV-3 [7] = test: Growth inhibition of human SKOV3 cells
SN12C = test: Growth inhibition of human SN12C cells
[8] = Growth inhibition of human Hs 578T cells assessed tumor cell growth at 10^-5 M; parameters: scale not given: the % may be the effect or the level left; how it was run: as §2
UO-31 [9] = test: Growth inhibition of human UO31 cells
[10] = Growth inhibition of human Hs 578T cells
IGROV-1 [11] = test: Growth inhibition of human IGROV1 cells assessed tumor cell growth at 10^-5 M; parameters: scale not given: the % may be the effect or the level left; how it was run: as §2
SNB-75 [12] = test: Growth inhibition of human SNB75 cells
TK-10 = test: Growth inhibition of human TK10 cells
COLO 205 = test: Growth inhibition of human COLO205 cells
UO-31 [13] = test: Growth inhibition of human UO31 cells assessed tumor cell growth at 10^-5 M; parameters: scale not given: the % may be the effect or the level left; how it was run: as §1
LOX IMVI [14] = test: Growth inhibition of human LOXIMVI cells assessed tumor cell growth at 10^-5 M; parameters: scale not given: the % may be the effect or the level left; how it was run: as §2
K562 = test: Growth inhibition of human K562 cells
ACHN [15] = test: Growth inhibition of human ACHN cells assessed tumor cell growth at 10^-5 M; parameters: scale not given: the % may be the effect or the level left; how it was run: as §2
HCT-15 = test: Growth inhibition of human HCT15 cells assessed tumor cell growth at 10^-5 M; parameters: scale not given: the % may be the effect or the level left; how it was run: as §2
OVCAR-4 = test: Growth inhibition of human OVCAR4 cells
U-251 = test: Growth inhibition of human U251 cells assessed tumor cell growth at 10^-5 M; parameters: scale not given: the % may be the effect or the level left; how it was run: as §1
NCI-H226 = test: Growth inhibition of human NCI-H226 cells assessed tumor cell growth at 10^-5 M; parameters: scale not given: the % may be the effect or the level left; how it was run: as §2
OVCAR-5 [16] = test: Growth inhibition of human OVCAR5 cells assessed tumor cell growth at 10^-5 M; parameters: scale not given: the % may be the effect or the level left; how it was run: as §2
SF-539 = test: Growth inhibition of human SF539 cells assessed tumor cell growth at 10^-5 M; parameters: scale not given: the % may be the effect or the level left; how it was run: as §2
M14 [17] = test: Growth inhibition of human M14 cells assessed tumor cell growth at 10^-5 M; parameters: scale not given: the % may be the effect or the level left; how it was run: as §2
NCI/ADR-RES = test: Growth inhibition of human NCI/ADR-RES cells
HCT-116 = test: Growth inhibition of human HCT116 cells
SNB-75 [18] = test: Growth inhibition of human SNB75 cells assessed tumor cell growth at 10^-5 M; parameters: scale not given: the % may be the effect or the level left; how it was run: as §1
[19] = Growth inhibition of human RPMI8266 cells
HL-60(TB) = test: Growth inhibition of human HL-60(TB) cells assessed tumor cell growth at 10^-5 M; parameters: scale not given: the % may be the effect or the level left
How it was run: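 HL-60(TB), part of the 60-line panel, tested at a single concentration of 10^-5 M. The read-out is percent tumor cell growth relative to untreated growth.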

[20] = Growth inhibition of human […] cells assessed tumor cell growth at 10^-5 M; parameters: scale not given: the % may be the effect or the level left; how it was run: as §2
BT-549 = test: Growth inhibition of human BT549 cells assessed tumor cell growth at 10^-5 M; parameters: scale not given: the % may be the effect or the level left; how it was run: as §2
SW-620 = test: Growth inhibition of human SW620 cells assessed tumor cell growth at 10^-5 M; parameters: scale not given: the % may be the effect or the level left; how it was run: as §1
HOP-92 = test: Growth inhibition of human HOP92 cells assessed tumor cell growth at 10^-5 M; parameters: scale not given: the % may be the effect or the level left; how it was run: as §2
OVCAR-8 = test: Growth inhibition of human OVCAR8 cells assessed tumor cell growth at 10^-5 M; parameters: scale not given: the % may be the effect or the level left; how it was run: as §2
OVCAR-5 [21] = test: Growth inhibition of human OVCAR5 cells
SF-268 [22] = test: Growth inhibition of human SF268 cells assessed tumor cell growth at 10^-5 M; parameters: scale not given: the % may be the effect or the level left; how it was run: as §2
SF-268 [23] = test: Growth inhibition of human SF268 cells
SK-OV-3 [24] = test: Growth inhibition of human SKOV3 cells assessed tumor cell growth at 10^-5 M; parameters: scale not given: the % may be the effect or the level left; how it was run: as §2
MOLT-4 = test: Growth inhibition of human MOLT4 cells
SK-MEL-2 = test: Growth inhibition of human SK-MEL-2 cells assessed tumor cell growth at 10^-5 M; parameters: scale not given: the % may be the effect or the level left; how it was run: as §2
HCC 2998 = test: Growth inhibition of human HCC2998 cells
EKVX = test: Growth inhibition of human EKVX cells assessed tumor cell growth at 10^-5 M; parameters: scale not given: the % may be the effect or the level left; how it was run: as §2
[25] = read-out: LC50 (the source's name)

Compound: O=C1/C(=C\c2coc3ccccc3c2=O)c2ccccc2N1c1c(Cl)cccc1Cl
- GI50 (SF-295): 4.2 µM
- CC50 (SF-295; [25]): > 100 µM
- GI50 (IGROV-1 [1]): 1.6 µM
- CC50 (IGROV-1 [1]; [25]): 97.9 µM
- GI50 (SK-MEL-5 [2]): 2.4 µM
- CC50 (SK-MEL-5 [2]; [25]): > 100 µM
- GI50 (CAKI-1): 2.4 µM
- CC50 (CAKI-1; [25]): > 100 µM
- GI50 (UACC-257): 4.5 µM
- CC50 (UACC-257; [25]): > 100 µM
- GI50 (ACHN [3]): 4.1 µM
- CC50 (ACHN [3]; [25]): > 100 µM
- GI50 (KM12): 3 µM
- CC50 (KM12; [25]): > 100 µM
- Activity (SNB-19): 62.58%
- GI50 (M14 [4]): 5.2 µM
- CC50 (M14 [4]; [25]): > 100 µM
- GI50 (LOX IMVI [5]): 1.5 µM
- CC50 (LOX IMVI [5]; [25]): 57.5 µM
- Activity (SK-MEL-5 [6]): 20.33%
- GI50 (SK-OV-3 [7]): 35.4 µM
- CC50 (SK-OV-3 [7]; [25]): > 100 µM
- GI50 (SN12C): 3.3 µM
- CC50 (SN12C; [25]): > 100 µM
- Activity [8]: 27.37%
- GI50 (UO-31 [9]): 1.8 µM
- CC50 (UO-31 [9]; [25]): > 100 µM
- GI50 [10]: 9.1 µM
- CC50 [10, 25]: > 100 µM
- Activity (IGROV-1 [11]): 48.69%
- GI50 (SNB-75 [12]): 1.9 µM
- CC50 (SNB-75 [12]; [25]): > 100 µM
- GI50 (TK-10): 3.3 µM
- CC50 (TK-10; [25]): > 100 µM
- GI50 (COLO 205): 3.8 µM
- Activity (UO-31 [13]): 42.56%
- Activity (LOX IMVI [14]): 37.07%
- GI50 (K562): 2 µM
- CC50 (K562; [25]): > 100 µM
- Activity (ACHN [15]): 54.64%
- Activity (HCT-15): 24.69%
- GI50 (OVCAR-4): 3.6 µM
- CC50 (OVCAR-4; [25]): > 100 µM
- Activity (U-251): 36.04%
- Activity (NCI-H226): 90.68%
- Activity (OVCAR-5 [16]): 101.76%
- Activity (SF-539): 49.4%
- Activity (M14 [17]): 43.38%
- GI50 (NCI/ADR-RES): 3.3 µM
- CC50 (NCI/ADR-RES; [25]): > 100 µM
- GI50 (HCT-116): 1.9 µM
- CC50 (HCT-116; [25]): > 100 µM
- Activity (SNB-75 [18]): 62.74%
- GI50 [19]: 1.2 µM
- CC50 [19, 25]: 69.1 µM
- Activity (HL-60(TB)): 33.76%
- Activity [20]: 10.21%
- Activity (BT-549): 41.11%
- Activity (SW-620): 35%
- Activity (HOP-92): 32.08%
- Activity (OVCAR-8): 31.58%
- GI50 (OVCAR-5 [21]): 20.8 µM
- CC50 (OVCAR-5 [21]; [25]): > 100 µM
- Activity (SF-268 [22]): 31.99%
- GI50 (SF-268 [23]): 3.3 µM
- CC50 (SF-268 [23]; [25]): > 100 µM
- Activity (SK-OV-3 [24]): 74.8%
- GI50 (MOLT-4): 2.9 µM
- Activity (SK-MEL-2): 85.69%
- GI50 (HCC 2998): 4.2 µM
- CC50 (HCC 2998; [25]): > 100 µM
- Activity (EKVX): 33.14%
